Laboratory results from publication PMC10373466 (ACS Omega, 2023).
Values joined by “and” are separate entries in the source; they are usually repeats but may differ in a detail not shown here. Identical values can stand only once.

What was measured:
hAChE = hAChE (Homo sapiens, UniProt P22303); assay: In vitro AChE inhibition assay; assay type: biochemical; settings: for IC50: in vitro AChE inhibition IC50 ± SD, Ellman method, n = 3
hBuChE = hBuChE (Homo sapiens, UniProt P06276); assay: In vitro BuChE inhibition assay; assay type: biochemical; settings: for IC50: BuChE IC50 ± SD, modified Ellman method
hBuChE, sequence (P06276 29-602): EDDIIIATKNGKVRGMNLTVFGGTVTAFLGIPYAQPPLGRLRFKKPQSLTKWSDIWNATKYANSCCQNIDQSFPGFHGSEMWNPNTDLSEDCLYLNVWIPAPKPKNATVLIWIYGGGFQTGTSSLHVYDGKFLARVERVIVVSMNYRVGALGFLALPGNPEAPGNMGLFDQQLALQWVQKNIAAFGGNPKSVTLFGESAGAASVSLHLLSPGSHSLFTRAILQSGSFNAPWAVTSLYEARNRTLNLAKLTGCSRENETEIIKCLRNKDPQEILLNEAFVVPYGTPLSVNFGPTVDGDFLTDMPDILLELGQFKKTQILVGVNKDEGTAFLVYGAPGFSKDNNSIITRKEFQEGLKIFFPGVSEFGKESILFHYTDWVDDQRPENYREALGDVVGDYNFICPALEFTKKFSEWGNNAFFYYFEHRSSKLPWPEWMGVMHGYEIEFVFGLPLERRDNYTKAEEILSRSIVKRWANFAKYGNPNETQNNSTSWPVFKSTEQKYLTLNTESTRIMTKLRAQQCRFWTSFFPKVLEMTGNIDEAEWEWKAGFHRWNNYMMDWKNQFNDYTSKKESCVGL

BACE-1 = BACE-1 (Homo sapiens, UniProt P56817); assay: β-Secretase inhibition assay; assay type: biochemical; settings: BACE-1 IC50 ± SD
BACE-1, sequence (P56817 46-501): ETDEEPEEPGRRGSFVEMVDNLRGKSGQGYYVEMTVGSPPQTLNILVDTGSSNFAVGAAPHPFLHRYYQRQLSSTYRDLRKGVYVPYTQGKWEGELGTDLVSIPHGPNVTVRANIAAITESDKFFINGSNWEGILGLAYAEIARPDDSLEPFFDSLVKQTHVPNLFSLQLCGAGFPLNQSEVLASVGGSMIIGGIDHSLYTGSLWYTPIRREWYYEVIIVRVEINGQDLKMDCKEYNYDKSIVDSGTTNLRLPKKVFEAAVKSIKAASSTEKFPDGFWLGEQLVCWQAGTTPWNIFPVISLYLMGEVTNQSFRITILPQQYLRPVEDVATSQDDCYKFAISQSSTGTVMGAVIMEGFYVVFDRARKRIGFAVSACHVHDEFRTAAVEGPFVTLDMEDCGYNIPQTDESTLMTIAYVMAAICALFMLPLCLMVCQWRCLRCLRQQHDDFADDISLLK

hMAO-B = molecular target: T1, hMAO-B (Homo sapiens, UniProt P27338); assay: biochemical; assay type: biochemical
T1 sequence (P27338 1-520): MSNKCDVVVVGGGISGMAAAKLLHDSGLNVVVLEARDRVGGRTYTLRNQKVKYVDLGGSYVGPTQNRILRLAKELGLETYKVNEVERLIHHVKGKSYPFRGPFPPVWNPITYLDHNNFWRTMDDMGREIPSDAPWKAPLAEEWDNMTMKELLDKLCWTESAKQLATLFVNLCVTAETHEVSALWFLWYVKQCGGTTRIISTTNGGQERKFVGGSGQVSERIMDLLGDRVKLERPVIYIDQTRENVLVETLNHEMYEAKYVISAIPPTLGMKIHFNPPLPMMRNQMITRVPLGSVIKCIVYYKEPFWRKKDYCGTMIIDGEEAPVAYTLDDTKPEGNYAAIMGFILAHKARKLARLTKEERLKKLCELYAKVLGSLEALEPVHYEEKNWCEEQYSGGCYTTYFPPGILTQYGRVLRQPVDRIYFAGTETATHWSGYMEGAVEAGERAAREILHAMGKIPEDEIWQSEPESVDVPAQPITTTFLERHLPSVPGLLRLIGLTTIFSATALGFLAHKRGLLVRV

Aβ1–42 = Aβ1–42 (Homo sapiens, UniProt P05067); assay: Self-induced Aβ1–42 aggregation inhibition; assay type: biochemical; settings: for IC50: Aβ1–42 aggregation inhibition IC50, self-induced aggregation; for inhibition at 10 µM: read-out: Aβ1–42 (% inhibition at 10 μM)
Aβ1–42, sequence (P05067 672-713): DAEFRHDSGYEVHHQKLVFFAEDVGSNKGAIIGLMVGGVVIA

[1] = In vitro neurotoxicity MTT assay; assay type: cell-based; settings: human, SH-SY5Y neuroblastoma cells
[2] = Metal chelation assay, UV–vis spectroscopy; assay type: physicochemical; settings: compound 30 μM, FeSO4 30 μM, ethanol
Outline: (§1)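 Test compound and metal salt (CuSO4, ZnSO4 or FeSO4) mixed in ethanol, both at 30 μM final, and incubated 30 min at room temperature. UV-vis spectra were recorded from 200 to 600 nm for the compound alone, the metal alone and the mixture. Spectra of metal alone and compound alone were subtracted from the mixture spectrum to give the difference spectrum attributed to complex formation.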

[3] = Metal chelation assay, UV–vis spectroscopy; assay type: physicochemical; settings: compound 30 μM, CuSO4 30 μM, ethanol
Outline: as §1

[4] = Metal chelation assay, UV–vis spectroscopy; assay type: physicochemical; settings: compound 30 μM, ZnSO4 30 μM, ethanol
Outline: as §1

[5] = In vitro hepatotoxicity MTT assay; settings: human
HepG2 cell line = assay: In vitro hepatotoxicity MTT assay; settings: ratio of hepatotoxicity IC50 to AChE IC50
[6] = Total antioxidant capacity; settings: Trolox TAC value = 1.00

hAChE, sequence (P22303 32-614): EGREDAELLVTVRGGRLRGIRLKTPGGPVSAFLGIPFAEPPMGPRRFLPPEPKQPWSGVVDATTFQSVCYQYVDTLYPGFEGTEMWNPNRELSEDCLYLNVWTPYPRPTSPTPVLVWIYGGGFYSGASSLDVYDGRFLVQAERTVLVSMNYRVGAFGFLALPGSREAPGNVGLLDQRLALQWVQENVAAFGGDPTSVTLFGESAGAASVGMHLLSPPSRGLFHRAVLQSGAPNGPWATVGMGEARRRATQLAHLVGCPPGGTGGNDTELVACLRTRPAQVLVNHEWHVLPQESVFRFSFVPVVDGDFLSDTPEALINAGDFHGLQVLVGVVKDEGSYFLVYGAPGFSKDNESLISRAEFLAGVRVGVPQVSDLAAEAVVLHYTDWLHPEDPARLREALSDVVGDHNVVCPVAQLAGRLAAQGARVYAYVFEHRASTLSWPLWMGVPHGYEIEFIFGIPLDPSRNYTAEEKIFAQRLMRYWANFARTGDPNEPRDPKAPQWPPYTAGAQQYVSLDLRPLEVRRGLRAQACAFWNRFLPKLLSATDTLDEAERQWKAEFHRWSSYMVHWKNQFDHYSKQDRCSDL

Row | SMILES | AChE SI (selectivity index) = IC50 of BuChE/IC50 of AChE (hAChE) | IC50 (hAChE) [nM] | BuChE SI (selectivity index) = IC50 of AChE/IC50 of BuChE (hBuChE) | fold more active than rivastigmine (BuChE inhibition) (hBuChE) [fold] | IC50 (hBuChE) | IC50 (BACE-1) [nM] | IC50 (hMAO-B) [µM] | times better than iproniazid (MAO-B inhibition) (hMAO-B) [times] | times more active than curcumin (Aβ aggregation inhibition) (Aβ1–42) [fold] | IC50 (Aβ1–42) [µM] | inhibition at 10 µM (Aβ1–42) [%] | IC50 [1] [µM] | UV–vis spectral change on addition of FeSO4 (metal chelation) [2] | UV–vis spectral change on addition of CuSO4 (metal chelation) [3] | UV–vis spectral change on addition of ZnSO4 (metal chelation) [4] | IC50 at 24 h [5] [µM] | safety index ratio (SI) (HepG2 cell line) | total antioxidant capacity (Trolox equivalent) [6]
1 | Nc1c2c(nc3c1C(c1ccc(Cl)c(Cl)c1)c1ccc(OCC(=O)c4ccc(Cl)cc4)cc1O3)CCCC2 (centres unmarked) [5d, 2-[11-Amino-12-(3,4-dichlorophenyl)-7,9,10,12-tetrahydro-8H-chromeno[2,3-b]quinolin-3-yl]oxy-1-(4-chlorophenyl)ethan-1-one] | 0.59 | 250 ± 10 | 1.69 | 5 | 140 ± 9 nM | 440 ± 21 | 2.42 ± 0.08 | ~3 | 8 | 0.74 ± 0.03 | 76 | 71.1 ± 2.8 | noticeable optical shift | slight hyperchromic shift | slight hyperchromic shift | 154 ± 6.2 | 611.51 | 
2 | Cc1ccc(S(=O)(=O)Oc2ccc3c(c2)Oc2nc4c(c(N)c2C3c2ccc(Cl)c(Cl)c2)CCCC4)cc1 (centres unmarked) [4n, 11-Amino-12-(3,4-dichlorophenyl)-7,9,10,12-tetrahydro-8H-chromeno[2,3-b]quinolin-3-yl-4-methylbenzenesulfonate] | 0.38 | 470 ± 20 | 2.59 | ~4 | 180 ± 11 nM | 250 ± 11 | 3.73 ± 0.13 | ~2 |  | 17.4 ± 0.68 | 40 | 91.7 ± 4.06 | remarkable hyperchromic effect | remarkable hyperchromic effect | remarkable hyperchromic effect | 67.4 ± 3.3 | 141.53 | 0.66 ± 0.026 μmol of Trolox equivalent/μmol tested compound
3 | Nc1c2c(nc3c1C(c1ccc(Cl)c(Cl)c1)c1ccc(OCC(=O)c4ccccc4)cc1O3)CCCC2 (centres unmarked) [5i, 2-[11-Amino-12-(3,4-dichlorophenyl)-7,9,10,12-tetrahydro-8H-chromeno[2,3-b]quinolin-3-yl]oxy-1-phenylethan-1-one] | 0.47 | 560 ± 30 | 2.12 | ~4 | 260 ± 16 nM | 2120 ± 98 | 1.62 ± 0.05 | ~4 |  | 1.41 ± 0.05 | 68 | 17.2 ± 0.76 | hyperchromic effect | without remarkable shifts | without remarkable shifts | 113 ± 5.1 | 200.53 | 
4 | Nc1c2c(nc3c1C(c1cccc([N+](=O)[O-])c1)c1ccc(OCC(=O)c4ccc(Cl)cc4)cc1O3)CCCC2 (centres unmarked) [5c, 2-[11-Amino-12-(3-nitrophenyl)-7,9,10,12-tetrahydro-8H-chromeno[2,3-b]quinolin-3-yl]oxy-1-(4-chlorophenyl)ethan-1-one] | 0.19 | 440 ± 20 | 5.37 | 10 | 82 nM and 80 nM | 380 ± 17 | 5.15 ± 0.17 |  |  | 2.85 ± 0.11 | 59 | 36.3 ± 1.43 | noteworthy hyperchromic effect | noteworthy hyperchromic effect | slight hyperchromic effect | 188 ± 6.9 | 427.73 | 0.88 ± 0.034 μmol of Trolox equivalent/μmol tested compound
5 | COc1ccc(S(=O)(=O)Oc2ccc3c(c2)Oc2nc4c(c(N)c2C3c2cccc(OC)c2)CCCC4)cc1 (centres unmarked) [4g, 11-Amino-12-(3-methoxyphenyl)-7,9,10,12-tetrahydro-8H-chromeno[2,3-b]quinolin-3-yl-4-methoxybenzenesulfonate] | 1.18 | 300 ± 10 | 0.85 |  | 350 ± 21 nM | 1460 ± 68 | 12.7 ± 0.43 |  |  | 11.7 ± 0.45 | 43 | 86 ± 3.81 | hyperchromic shifts | hyperchromic shifts | slight hypochromic shift | 126 ± 5.3 | 417.88 | 
6 | Nc1c2c(nc3c1C(c1cccc([N+](=O)[O-])c1)c1ccc(OS(=O)(=O)c4ccc(F)cc4)cc1O3)CCCC2 (centres unmarked) [4c, 11-Amino-12-(3-nitrophenyl)-7,9,10,12-tetrahydro-8H-chromeno[2,3-b]quinolin-3-yl-4-fluorobenzenesulfonate] | 1.11 | 620 ± 30 | 0.90 |  | 690 ± 41 nM | 2680 ± 123 | 8.04 ± 0.27 |  |  | 4.28 ± 0.17 | 47 | 27.9 ± 1.24 | extraordinary hyperchromic shifts | extraordinary hyperchromic shifts | extraordinary hyperchromic shifts | 78.3 ± 3.6 | 125.26 | 0.80 ± 0.032 μmol of Trolox equivalent/μmol tested compound
